Published values from different studies.
Each line is one published result; the experiments were not run side by side.
Cell line: A549

CN1C(=O)/C(=N\NC(=O)c2cc3ccccc3[nH]2)c2cc(F)ccc21  IC50 (cell growth or viability): 2.82 µM
C[C@H]1Oc2cc(cnc2N)-c2c(nn(C)c2C#N)CN(C)C(=O)c2ccc(F)cc21  IC50 (cell growth or viability): > 8.4 µM
CCC(=O)Nc1cc(Nc2nc(N3CCc4sccc4C3)c3cccnc3n2)c(OC)cc1N1CCN(CCO)CC1  IC50 (cell growth or viability, MTT): > 50 µM
COc1ccc(NC(=O)Nc2ccc(OCc3nccc(OC)c3OC)cc2)cc1  IC50 (cell growth or viability, MTT; 72 h): 16.7 µM
COc1ccc(/C=C/C(=O)C(=Cc2ccc(F)cc2)C(=O)/C=C/c2ccc(OC)c(OC)c2)cc1OC  IC50 (colony formation; 9 days): < 0.2 µM
C=C(Cl)C(=O)Nc1cc(Nc2nc(N3CCCC3)c3sccc3n2)c(OC)cc1N(C)CCN(C)C  IC50 (cell growth or viability, MTT): 4.54 µM
Cc1ccc(C)n1-c1ccc(-c2nnc(-c3ccc(Br)cc3)[nH]2)cc1  IC50 (cell growth or viability, MTT; 72 h): 225 µM
O=C(NCCc1ccccc1)NNC(=O)c1ccc(Nc2nccc(-c3cccnc3)n2)cc1  IC50 (cell growth or viability, MTT): 23.7 µM
CS(=O)(=O)c1ccc(-n2cc(/C=N/N=c3\[nH]c(-c4ccc([N+](=O)[O-])cc4)cs3)c(-c3ccc([N+](=O)[O-])cc3)n2)cc1  IC50 (cell growth or viability, MTT; 48 h): 22.2 µM
COc1ccc(C(=O)O[C@@H]2CN3Cc4c(cc5c(c4OC)OCO5)[C@@]24C=C[C@H](OC)C[C@@H]34)cc1  IC50 (cell growth or viability, WST-1): > 10 µM
Brc1ccc(Nc2nc(NCCc3ccccc3)nc(NCCc3ccccc3)n2)cc1  IC50 (cell growth or viability, SRB; 72 h): 19.7 µM
CC1=C(O)C(=O)C=C2C1=CC=C1[C@@]2(C)CC[C@@]2(C)[C@@H]3C[C@](C)(C(=O)OCCCCCCCO)CC[C@]3(C)CC[C@]12C  IC50 (cell growth or viability, MTT; 48 h): > 100 µM
COc1cc2ncnc(Nc3ccc(F)c(Cl)c3)c2cc1NC(=O)N/N=C/c1cccn1CCN1CCOCC1  IC50 (cell growth or viability, MTT; 72 h): 0.58 µM
COc1ccc(/C=C2\SC(=S)N(CC(=O)Nc3ccccc3)C2=O)cc1  IC50 (cell growth or viability, MTT): 25.7 µM
NS(=O)(=O)OC[C@@H]1C[C@@H](n2ccc3c(N[C@H]4CCc5ccccc54)ncnc32)C[C@@H]1O  IC50 (cell growth or viability, CCK-8; 72 h): 0.8 µM
Oc1ncnc2cc(Nc3nc(-c4ccc(Br)cc4)cs3)ccc12  IC50 (cell growth or viability, MTT): 22.9 µM
COc1ccc(NC(=O)NNC(=O)c2cccc(Nc3nccc(-c4cccnc4)n3)c2)c(OC)c1  IC50 (cell growth or viability, MTT; 24 h): > 40 µM
CCCc1ccc(OCC(O)CNC/C=C/c2ccccc2OC)cc1 (stereo not drawn)  IC50 (cell growth or viability, CCK-8; 72 h): 31.6 µM
CC(C)(C)NC(=O)NNC(=O)c1ccc(Nc2nccc(-c3ccc(Cl)cc3)n2)cc1  IC50 (cell growth or viability, MTT): 19.5 µM
C=CC(=O)Nc1cccc(Oc2nc(Nc3ccc(N4CCN(C)CC4)cc3)nc3ccsc23)c1  IC50 (cell growth or viability, MTT): 4.22 µM
COc1cc([C@@H]2c3cc4c(cc3[C@@H](O[C@@H]3O[C@@H]5CO[C@@H](C)O[C@H]5[C@H](O)[C@H]3O)[C@H]3COC(=O)[C@H]23)OCO4)cc(OC)c1O  IC50 (cell growth or viability, MTT; 72 h): 0.54 µM
CCCNc1nc(NCCC)nc(Nc2ccc(Br)cc2)n1  IC50 (cell growth or viability, SRB; 72 h): 16.1 µM
O=C(N/N=C/c1cccn1CCCN1CCCCC1)Nc1cc2c(Nc3ccc(F)c(Cl)c3)ncnc2cc1O[C@H]1CCOC1  IC50 (cell growth or viability, MTT; 72 h): 2.44 µM
CCOC(=O)/C=C1\S/C(=N\C(=O)c2ccc3ccccc3c2)N(C2CCCCC2)C1=O  IC50 (cell growth or viability; 48 h): 13.8 µM
O=C(N/N=C/CN1CCCCC1)Nc1cc2c(Nc3ccc(F)c(Cl)c3)ncnc2cc1O[C@H]1CCOC1  IC50 (cell growth or viability, MTT; 72 h): 4.2 µM
COc1cccc2c1C(=O)c1c(O)c3c(c(O)c1C2=O)C[C@@](O)(C(=O)CO)C[C@@H]3O[C@H]1C[C@H](N)[C@H](O)[C@H](C)O1  IC50 (cell growth or viability, MTT; 48 h): 5.06 µM
COc1c(C)cnc(COc2ccc(NC(=O)Nc3ccc(Cl)cc3)cc2)c1C  IC50 (cell growth or viability, MTT; 72 h): 13.7 µM
COc1cc(N(C)CCN(C)C)c(NC(=O)C=C(C)C)cc1Nc1nc(Nc2cnn(C)c2)c2sccc2n1  IC50 (cell growth or viability, MTT): 1.56 µM
Nc1ccc(Cl)c[n+]1[Pt-2]([Cl])([Cl])[n+]1cc(Cl)ccc1N  IC50 (cell growth or viability, MTT; 24 h): 8.6 µM
COc1ccccc1OCCNC[C@@H](O)COc1cccc2[nH]c3ccccc3c12  IC50 (cell growth or viability, CCK-8): 23.4 µM
CC(=O)OCCOC(=O)[C@]1(C)CC[C@]2(C)CC[C@]3(C)C4=CC=C5C(=CC(=O)C(O)=C5C)[C@]4(C)CC[C@@]3(C)[C@@H]2C1  IC50 (cell growth or viability, MTT; 48 h): 3.19 µM
O=C(NC(=S)N1CCCCC1)c1ccc2ccccc2c1  IC50 (cell growth or viability; 48 h): 5.95 µM
COc1ccnc(COc2ccc(NC(=O)Nc3cc(F)cc(F)c3)cc2)c1OC  IC50 (cell growth or viability, MTT; 72 h): 17.3 µM
CCCCC/C=C/C(=O)CCc1ccc(O)c(OC)c1  IC50 (cell growth or viability, SRB): 18.6 µM
Cc1c(OCC(F)(F)F)ccnc1COc1ccc(NC(=O)Nc2ccc(F)cc2)cc1  IC50 (cell growth or viability, MTT; 72 h): 5.37 µM
CC(C)Cc1ccc(-c2nn(-c3ccc(S(C)(=O)=O)cc3)cc2/C=N\N=C2/NC(=O)CS2)cc1  IC50 (cell growth or viability, MTT; 48 h): 3.44 µM
CC1=C(O)C(=O)C=C2C1=CC=C1[C@@]2(C)CC[C@@]2(C)[C@@H]3C[C@](C)(C(=O)OCCCCCCO)CC[C@]3(C)CC[C@]12C  IC50 (cell growth or viability, MTT; 48 h): > 100 µM
CCN(CC)CCCn1cccc1/C=N/NC(=O)Nc1cc2c(Nc3ccc(F)c(Cl)c3)ncnc2cc1O[C@H]1CCOC1  IC50 (cell growth or viability, MTT; 72 h): 2.36 µM
C=CC1=C(C)c2cc3[nH]c(cc4nc(cc5[nH]c(cc1n2)c(C)c5CCC(=O)O)C(CCC(=O)O)=C4C)c(C)c3C=C  IC50 (cell growth or viability; 4 h, dark): > 100 µM
Oc1ncnc2cc(Nc3nc(-c4ccc(C(F)(F)F)cc4)cs3)ccc12  IC50 (cell growth or viability, MTT): 14.8 µM
C=CC(=O)Nc1cc(Nc2nc(N3CCc4sccc4C3)c3cccnc3n2)c(OC)cc1N1CCSCC1  IC50 (cell growth or viability, MTT): 23.9 µM
COc1cc([C@@H]2c3cc4c(cc3[C@@H](O[C@@H]3O[C@@H]5CO[C@@H](C)O[C@H]5[C@H](O)[C@H]3O)[C@H]3COC(=O)[C@H]23)OCO4)cc(OC)c1O  IC50 (cell growth or viability, fluorescence; 48 h): 4.1 µM
O=C(N/N=C/CN1CCOCC1)Nc1cc2c(Nc3ccc(F)c(Cl)c3)ncnc2cc1O[C@H]1CCOC1  IC50 (cell growth or viability, MTT; 72 h): 5.62 µM
COc1ccccc1/C=C/CNCC(O)COc1cccc2[nH]ccc12 (stereo not drawn)  IC50 (cell growth or viability, CCK-8; 72 h): 26.9 µM
C=CC(=O)Nc1cc(Nc2nc(N3CCc4sccc4C3)c3cccnc3n2)c(OC)cc1N1CCOCC1  IC50 (cell growth or viability, MTT): > 50 µM
COc1cc(-c2nc(C(=O)Nc3nnc(-c4cc5ccccc5n4C)s3)cc3c2[nH]c2ccccc23)cc(OC)c1OC  IC50 (cell growth or viability, MTT; 72 h): 7.85 µM
O=C1Nc2ccc(Br)cc2/C1=N/NC(=O)c1cc2ccccc2[nH]1  IC50 (cell growth or viability): 16 µM
COc1cc2ncnc(Nc3ccc(F)c(Cl)c3)c2cc1NC(=O)N/N=C/CN1CCN(C)CC1  IC50 (cell growth or viability, MTT; 72 h): 6.6 µM
COc1ccnc(COc2ccc(NC(=O)Nc3ccc(Cl)c(C(F)(F)F)c3)cc2)c1OC  IC50 (cell growth or viability, MTT; 72 h): 15.4 µM
CCC(=O)Nc1cc(Nc2nc(N3CCc4sccc4C3)c3cccnc3n2)c(OC)cc1N1CCC(N(C)C)CC1  IC50 (cell growth or viability, MTT): 1.25 µM
O=C(NC(=S)Nc1ccccc1)c1ccc2ccccc2c1  IC50 (cell growth or viability; 48 h): 6.86 µM
COc1ccccc1/C=C/CNCC(O)COc1ccc2c(c1)[nH]c1ccccc12 (stereo not drawn)  IC50 (cell growth or viability, CCK-8; 72 h): 6.8 µM
O=C1Nc2ccc(Cl)cc2/C1=N/NC(=O)c1cc2ccccc2[nH]1  IC50 (cell growth or viability): 19.7 µM
O=C(NC(=S)N1CCCC1)c1ccc2ccccc2c1  IC50 (cell growth or viability; 48 h): 4.22 µM
O=C1NCCc2[nH]c(-c3ccncc3)cc21  IC50 (cell growth or viability): > 10 µM
COc1cc2ncnc(Nc3ccc(F)c(Cl)c3)c2cc1NC(=O)N/N=C/c1cccn1CCCN(C)C  IC50 (cell growth or viability, MTT; 72 h): 2 µM
Cc1ccc(C)n1-c1ccc(-c2nnco2)cc1  IC50 (cell growth or viability, MTT; 72 h): 226 µM
